Measured values taken from ChEMBL document CHEMBL3085696, “Aurora isoform selectivity: design and synthesis of imidazo[4,5-b]pyridine derivatives as highly selective inhibitors of Aurora-A kinase in cells” (J Med Chem, 2013).

Experiments:
Mus musculus = test: Oral bioavailability in Balb/C mouse at 5 mg/kg; assay type: ADME, organism-based; conditions: in vivo
Summary of the method: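 Female Balb/C mice given 5 mg/kg po or iv in 10% DMSO/5% Tween 20 in saline. Terminal cardiac-puncture plasma taken at 5, 15, 30 min and 1, 2, 4, 6, 24 h. Methanol precipitation with olomoucine internal standard. Analysis by LC/MS (ESI+ MRM).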

[1] = Metabolic stability in CD1 mouse liver microsomes at 10 uM after 30 mins; assay type: ADME, Microsome
Summary of the method: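 Compound at 10 μM incubated with male CD1 mouse liver microsomes (1 mg/mL protein) plus NADPH 1 mM, UDPGA 2.5 mM and MgCl2 3 mM in 10 mM PBS at 37 °C, for 0 and 30 min. Controls omit cofactors. Percent remaining measured by LC/MS.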

Aurora kinase A [2] = molecular target: T1, Aurora kinase A (Homo sapiens, UniProt O14965); test: Inhibition of N-terminal HIS-tagged aurora-A (unknown origin) using 5FAM-LRRASLG-CONH2 as substrate after 60 mins
T1 sequence (O14965 whole entry): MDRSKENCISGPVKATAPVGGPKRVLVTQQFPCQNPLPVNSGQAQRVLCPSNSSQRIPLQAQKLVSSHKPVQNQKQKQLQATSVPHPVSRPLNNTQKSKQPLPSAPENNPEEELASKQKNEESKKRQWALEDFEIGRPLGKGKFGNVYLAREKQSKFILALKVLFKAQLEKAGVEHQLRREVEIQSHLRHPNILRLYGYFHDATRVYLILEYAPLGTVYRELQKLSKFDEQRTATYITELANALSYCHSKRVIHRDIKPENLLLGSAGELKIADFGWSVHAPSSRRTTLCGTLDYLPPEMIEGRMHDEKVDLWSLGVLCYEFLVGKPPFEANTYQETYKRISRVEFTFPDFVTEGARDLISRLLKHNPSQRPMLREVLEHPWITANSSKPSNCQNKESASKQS
Summary of the method: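 Aurora-A (5 nM N-terminal His-tagged) incubated with 1.5 μM 5FAM-LRRASLG-CONH2 peptide and 20 μM ATP in 50 mM Tris pH 7.4, 200 mM NaCl, 5 mM MgCl2, 2 mM DTT, 0.1% Tween 20. Runs 60 min at room temperature; EDTA stop. Microfluidic separation of product from substrate. Duplicate 8-point curves, 0.25 pM–200 μM final, 1–2% DMSO. IC50 from four-parameter logistic fit.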

[3] = molecular target: Vascular endothelial growth factor receptor 1 (Homo sapiens) (UniProt P17948); test: Inhibition of VEGFR1 (unknown origin) at 1 uM
Summary of the method: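 110-kinase panel profiling, compounds tested at 1 μM, read as percent inhibition.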

Aurora kinase A [4] = molecular target: T1, Aurora kinase A; test: Inhibition of autophosphorylation of N-terminal Myc tagged wild type aurora-A at T288 in human HCT116 cells after 2 hrs; assay type: cell-based, HCT-116
Summary of the method: (§1)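 Cells transfected with N-terminal Myc-tagged Aurora-A (wild type or T217E, L215R or R220K mutant, made by Quikchange mutagenesis), then exposed to a range of inhibitor concentrations for 2 h. Lysed in LDS sample buffer, sonicated, boiled, run on LDS-PAGE and blotted to nitrocellulose. Probed with anti-P-T288 (Aurora-A autophosphorylation) and anti-P-histone H3 S10 (Aurora-B substrate) antibodies. Blots quantified and IC50 fitted.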

[5] = molecular target: Glycogen synthase kinase-3 beta (Homo sapiens) (UniProt P49841); conditions: 1 uM
Aurora kinase A [6] = molecular target: Aurora kinase A (Homo sapiens, UniProt O14965, T217E); test: Inhibition of autophosphorylation of aurora-A T217E mutant at T288 in human HCT116 cells after 2 hrs; assay type: cell-based, HCT-116; summary of the method: as §1
HeLa = test: Selectivity ratio of IC50 for aurora-B-mediated histone H3 phosphorylation at S10 in human HeLa cells to IC50 for autophosphorylation of N-terminal Myc tagged aurora-A at T288 in human HeLa cells; assay type: cell-based
Summary of the method: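 Cells transfected with Myc-tagged Aurora-A (wild type or T217E, L215R, R220K mutants) and treated with inhibitor concentrations for 2 h. Lysed in LDS buffer; SDS-type PAGE and western blot. Blots probed for P-T288 (Aurora-A autophosphorylation) and phospho-histone H3 S10 (Aurora-B substrate). Blots quantified; IC50 derived; ratio taken as H3 IC50 over T288 IC50.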

Chain of Aurora kinase A (Homo sapiens, UniProt O14965, T217E) (O14965 whole entry I57V/T217E): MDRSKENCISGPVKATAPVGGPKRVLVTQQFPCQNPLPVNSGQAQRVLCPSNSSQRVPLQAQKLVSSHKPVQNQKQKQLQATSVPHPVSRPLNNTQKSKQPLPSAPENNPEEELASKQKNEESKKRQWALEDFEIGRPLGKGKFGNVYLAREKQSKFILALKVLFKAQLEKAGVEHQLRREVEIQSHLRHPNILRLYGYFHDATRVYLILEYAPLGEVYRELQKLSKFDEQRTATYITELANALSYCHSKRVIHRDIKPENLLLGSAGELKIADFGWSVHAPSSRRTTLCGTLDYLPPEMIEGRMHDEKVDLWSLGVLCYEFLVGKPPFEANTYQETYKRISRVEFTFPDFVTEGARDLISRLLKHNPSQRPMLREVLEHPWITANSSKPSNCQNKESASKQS
Chain of Glycogen synthase kinase-3 beta (Homo sapiens) (P49841 whole entry, looked up): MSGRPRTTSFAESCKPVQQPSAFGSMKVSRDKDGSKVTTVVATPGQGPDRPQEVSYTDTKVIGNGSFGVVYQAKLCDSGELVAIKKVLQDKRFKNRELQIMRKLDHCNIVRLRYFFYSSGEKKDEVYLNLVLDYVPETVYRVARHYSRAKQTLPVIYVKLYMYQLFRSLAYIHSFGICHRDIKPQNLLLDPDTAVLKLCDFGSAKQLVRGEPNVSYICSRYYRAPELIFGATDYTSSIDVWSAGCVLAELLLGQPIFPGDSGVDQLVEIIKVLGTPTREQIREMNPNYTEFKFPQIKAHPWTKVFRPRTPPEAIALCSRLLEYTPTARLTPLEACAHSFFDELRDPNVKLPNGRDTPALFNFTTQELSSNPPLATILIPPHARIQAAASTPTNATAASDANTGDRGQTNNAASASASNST
Chain of Vascular endothelial growth factor receptor 1 (Homo sapiens) (P17948 whole entry): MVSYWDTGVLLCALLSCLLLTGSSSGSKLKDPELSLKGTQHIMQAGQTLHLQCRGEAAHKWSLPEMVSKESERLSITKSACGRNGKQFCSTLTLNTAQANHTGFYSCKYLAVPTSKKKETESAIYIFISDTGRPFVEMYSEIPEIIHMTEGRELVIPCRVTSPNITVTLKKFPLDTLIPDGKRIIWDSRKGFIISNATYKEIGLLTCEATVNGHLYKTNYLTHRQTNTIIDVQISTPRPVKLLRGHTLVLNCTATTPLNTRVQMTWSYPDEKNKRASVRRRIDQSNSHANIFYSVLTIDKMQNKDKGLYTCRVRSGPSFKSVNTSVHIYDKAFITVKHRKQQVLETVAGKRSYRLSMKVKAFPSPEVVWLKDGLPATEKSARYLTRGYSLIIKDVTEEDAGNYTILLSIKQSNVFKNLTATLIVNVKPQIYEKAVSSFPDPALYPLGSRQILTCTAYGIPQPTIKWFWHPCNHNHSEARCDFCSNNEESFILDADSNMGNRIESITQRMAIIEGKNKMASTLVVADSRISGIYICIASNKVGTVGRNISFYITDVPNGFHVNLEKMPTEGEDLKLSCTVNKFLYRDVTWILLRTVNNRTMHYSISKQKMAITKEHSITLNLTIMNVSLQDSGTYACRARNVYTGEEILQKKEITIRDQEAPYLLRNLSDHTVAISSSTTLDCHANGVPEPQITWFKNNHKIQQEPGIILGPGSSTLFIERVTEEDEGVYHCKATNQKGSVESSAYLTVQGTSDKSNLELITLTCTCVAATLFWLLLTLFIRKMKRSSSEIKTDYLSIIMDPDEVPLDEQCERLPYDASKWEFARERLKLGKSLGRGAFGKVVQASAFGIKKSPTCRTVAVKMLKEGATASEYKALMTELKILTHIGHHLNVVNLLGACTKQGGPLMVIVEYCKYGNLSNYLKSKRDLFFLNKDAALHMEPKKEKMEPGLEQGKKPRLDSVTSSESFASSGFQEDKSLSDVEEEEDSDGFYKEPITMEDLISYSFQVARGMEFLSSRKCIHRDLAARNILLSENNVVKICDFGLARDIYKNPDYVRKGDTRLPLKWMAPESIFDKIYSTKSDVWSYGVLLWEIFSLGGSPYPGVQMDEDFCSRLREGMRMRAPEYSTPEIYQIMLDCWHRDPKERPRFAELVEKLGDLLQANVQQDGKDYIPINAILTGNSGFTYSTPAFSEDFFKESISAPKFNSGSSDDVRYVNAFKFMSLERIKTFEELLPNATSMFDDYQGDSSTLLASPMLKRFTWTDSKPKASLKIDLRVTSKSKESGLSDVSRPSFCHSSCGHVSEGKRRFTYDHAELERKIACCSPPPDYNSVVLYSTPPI

Cc1nn(C)cc1-c1nc2c(Oc3ccc(C(=O)Nc4ccccc4)cc3)c(Cl)cnc2[nH]1
F (Mus musculus): 100% | metabolized at 0.5 h, 10 µM [1]: 22% | IC50 (Aurora kinase A [2]): 67 nM | inhibition [3]: > 80% | IC50 (Aurora kinase A [4]): 29 nM | inhibition [5]: > 80% | IC50 (Aurora kinase A [6]): 960 nM | Ratio IC50 (HeLa): 480
